# Compounds with a hit are over-represented: about 2.9% of the library has one in this group of screens.
# HTRA1 inhibitor: inhibitors of human serine peptidase HTRA1 | 340,000 compounds, 0.5% hits | recombinant HTRA1, FP-rhodamine activity-based probe, fluorescence polarization | Q92743 | AID 504803 | inhibition, % at 5.96 µM; in the data active means inhibition above about 36%;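 further: 0% = enzyme with DMSO and 100% = wells lacking enzyme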
# TCR CD3 inh: human TCR-CD3 binding inhibition; TAMRA-labeled TCR probe fluorescence, biochemical; inhibition, % at 9.4 µM; 360,000 compounds, 0.37% hits; in the data active means inhibition above about 19%;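 further: recombinant mutant TCR 2C K166C tagged with TAMRA read by polarization; 0% = receptor in buffer alone and 100% = receptor with positive control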
# PAD4 inh: PAD4 (human) enzyme inhibition; recombinant PAD4, RCA probe fluorescence polarization; inhibition, % at 6.36 µM; Q9UM07; 330,000 compounds, 0.41% hits;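 active means percent inhibition above a cutoff equal to the mean of all tested compounds plus 3 SD, cut at about 15% in these data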;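 further: 0% = PAD4 with RCA probe and DMSO and 100% = probe without PAD4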
# PRMT1 FP inh: PRMT1 (human) inhibition, primary screen; Q99873; recombinant PRMT1, activity-based probe fluorescence polarization; inhibition, % at 2.79 µM; 370,000 compounds, 1.3% hits;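 active means inhibition above about 21% made by adding two undisclosed values, limit read from the data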
# SIAE inh: human SIAE inhibition, primary screen. inhibition, % at 9.66 µM. 370,000 compounds, 0.69% hits. SIAE FP-Rh probe binding, fluorescence polarization. AID 1053197;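 active means inhibition above a cutoff: mean of compounds within the control limits plus 3 SD of those, cut at about 17% in these data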;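 further: 0% = plate median of compound wells and 100% = probe without SIAE protein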
# ABHD4 inh: inhibits mouse alpha/beta hydrolase domain 4 | Q8VD66 | purified mABHD4, FP-Rh probe fluorescence polarization | inhibition, % at 8.92 µM | 370,000 compounds, 0.54% hits | AID 720543;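 active means inhibition exceeding the mean over every tested compound plus 3 SD, cut at about 30% in these data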;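 further: 0% = plate median of compound wells and 100% = S159A mutant with DMSO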
# Target sequence (Q8VD66 whole entry, looked up, the tested form may be a part): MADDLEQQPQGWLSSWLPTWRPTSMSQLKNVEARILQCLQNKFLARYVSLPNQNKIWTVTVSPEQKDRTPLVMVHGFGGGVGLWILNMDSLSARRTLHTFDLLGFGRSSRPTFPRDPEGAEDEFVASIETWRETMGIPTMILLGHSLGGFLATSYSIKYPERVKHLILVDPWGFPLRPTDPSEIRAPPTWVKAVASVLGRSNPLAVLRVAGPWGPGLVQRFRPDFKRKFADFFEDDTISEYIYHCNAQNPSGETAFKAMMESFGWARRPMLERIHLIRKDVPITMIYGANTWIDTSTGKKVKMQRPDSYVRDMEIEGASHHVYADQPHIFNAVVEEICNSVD
#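 Assay system: mouse ABHD4 enzyme, wild type / Also added: fluorescent activity-based probe FP-Rh / Doses: single nominal dose of 8.92 µM, 0.89% DMSO final / Timing: 45 min compound pre-incubation plus 60 min probe step, 25 °C / Signal: FP readout, ex 525 nm / em 598 nm / Control set: S159A mutant/DMSO as 100%, compound-well median as 0%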
# Numbers without * were called inactive; / = no result shown.
SMILES,HTRA1 inhibitor,TCR CD3 inh,PAD4 inh,PRMT1 FP inh,SIAE inh,ABHD4 inh
COC(=O)c1ccc(C2Nc3ccc(/C(C)=N/NC(=O)C(OC)c4ccccc4)cc3C3C=CCC32)cc1 (stereo not given),21,1,-10,16,22*,14
COc1ccc(C(=O)Nc2ccc3c(c2)OCCO3)cc1,-6,4,-20,2,-1,3
C/C(CC(=O)Nc1cc(C)ccn1)=N\NC(=O)c1cccc(C)c1O,33,35*,-5,0,4,11
CN(C)C(=S)NC(=NCc1ccc([N+](=O)[O-])cc1)c1ccccc1,4,-1,-2,22*,7,1
CN1CCN(c2ccc3c(c2)Oc2ccccc2CN(Cc2cn(Cc4cccc(C(F)(F)F)c4)nn2)S3(=O)=O)CC1,/,/,/,-1,11,-1
Cc1[nH]c(C)c2c(=O)n(Cc3ccccc3Cl)ncc12,/,-1,/,2,8,7
CC(=O)Nc1ccc(/C=C2\Sc3ccccc3C2=O)cc1,-5,-17,-1,6,-11,-12
COc1ccc(N(C(C)=O)S(=O)(=O)c2cc(OC)ccc2OC)cc1,4,-5,1,2,-7,1
COc1cccc(CNC(=O)CSc2ccc(-c3ccco3)nn2)c1,2,2,-8,8,-2,-2
O=C(CSc1c2c(nc3cc(Cl)ccc13)CCCC2)NCc1ccco1,-34,-4,-1,23*,-1,-1
CC(=O)Nc1ccc(CN2C(=O)C(C)ON=C2c2ccccc2-c2ccco2)cc1 (stereo not given),/,2,/,23*,-5,4
COCCN1CCCc2nc(-c3ccc(Br)cc3)ccc21,/,4,/,-1,4,8
CN(C(=O)CN1C(=O)NC(c2ccccc2)(c2ccccc2)C1=O)C1CCS(=O)(=O)C1 (stereo not given),9,0,1,0,2,3
CC(Oc1ccc2c(c1)oc(=O)c1ccccc12)C(=O)NC(Cc1c[nH]c2ccc(O)cc12)C(=O)O (stereo not given),-6,-7,3,22*,-4,2
Cn1c(=O)c2[nH]c(SCC(=O)NCCc3cccc(F)c3)nc2n(C)c1=O,/,/,/,-1,1,-2
COc1ccc(C(=O)NCc2nnc(SCC(=O)Nc3nc4ccccc4s3)o2)cc1,8,-2,5,23*,-3,6
Cc1ccc(N2C(=O)CC(NCC3CCCO3)C2=O)cc1 (stereo not given),-5,-4,0,45*,2,-2
C[C@H](CO)N1C[C@H](C)[C@@H](CN(C)C(=O)Nc2ccccc2)Oc2c(NC(=O)C3CCCCC3)cccc2C1=O,-2,4,4,-1,18*,1
CCOC(=O)CC[C@@]1(C(=O)OCC)C[C@@H](CC(=O)NCc2ccc(OC)c(OC)c2)C(=O)N2CCCC=C21,/,/,/,2,-3,4
Cc1ccc(Nc2nc(-c3c(C)nc4ccccn34)cs2)cc1,20,-6,3,3,7,35*
O=C1C=CC(=O)C(C2=C3C(=O)N(CCc4ccccc4)CC(=O)N3CCC2)=C1,/,8,-1,88*,13,27
O=C(O)c1ccc2c(c1)C1C=CCC1C(c1cc3c(cc1Br)OCO3)N2 (stereo not given),7,5,-7,-6,5,-7
Cc1cc(C)n2cnnc2n1,/,-6,4,5,4,11
Clc1ccc(-c2nnc3n2N=C(c2ccc(-c4ccccc4)cc2)CS3)c(Cl)c1,/,/,/,0,-4,-1
CCOC(=O)c1cccc(NC(=S)NC(=O)c2cccnc2)c1,-11,-7,3,22*,-6,-13
SMILES,HTRA1 inhibitor,TCR CD3 inh,PAD4 inh,PRMT1 FP inh,SIAE inh,ABHD4 inh
COc1ccc(-c2cc(C(F)(F)F)n3nc(C(=O)Nc4cc(C)on4)cc3n2)cc1OC,8,1,1,-2,18*,3
Cc1cccc(Oc2coc3cc(OC(=O)c4cccs4)ccc3c2=O)c1,69*,-6,2,2,-14,-11
COC(=O)[C@H](C(C)C)N1CCc2nnn(Cc3ccc(C)cc3)c2-c2cc(F)ccc2S1(=O)=O,/,/,/,-1,-4,5
Cc1cc(-n2c(C)cc(C(=O)CCl)c2C)no1,-2,-4,3,3,6,2
CCCCNc1c(-c2ccc(SC3CCCCC3)c(OC)c2)nc2ccc(C)cn12,-11,2,-1,4,10,29
Cc1c(C(=O)NNc2cc(=O)n(C)c(=O)n2C)cccc1[N+](=O)[O-],3,-11,2,23*,3,-7
